V1R ag counter = agonists of human V1a receptor, primary screen, counter-screen for OXTR agonist project, fluorescence, CHO-V1R cells | 0.25% of 320,000 active | AID 2797, 2010 | activation, % at 3 µM | Fluo-8 calcium fluorescence, agonist mode; 0% DMSO, 100% 3 nM vasopressin | Vasopressin V1a receptor (Homo sapiens), P37288;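 active = activation above the mean activation of all tested compounds plus 3 SD, per screening run, cut at about 20% in these data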;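 also: signal is peak over basal fluorescence ratio across a 100 second FLIPR read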
Target sequence (P37288 whole entry, looked up): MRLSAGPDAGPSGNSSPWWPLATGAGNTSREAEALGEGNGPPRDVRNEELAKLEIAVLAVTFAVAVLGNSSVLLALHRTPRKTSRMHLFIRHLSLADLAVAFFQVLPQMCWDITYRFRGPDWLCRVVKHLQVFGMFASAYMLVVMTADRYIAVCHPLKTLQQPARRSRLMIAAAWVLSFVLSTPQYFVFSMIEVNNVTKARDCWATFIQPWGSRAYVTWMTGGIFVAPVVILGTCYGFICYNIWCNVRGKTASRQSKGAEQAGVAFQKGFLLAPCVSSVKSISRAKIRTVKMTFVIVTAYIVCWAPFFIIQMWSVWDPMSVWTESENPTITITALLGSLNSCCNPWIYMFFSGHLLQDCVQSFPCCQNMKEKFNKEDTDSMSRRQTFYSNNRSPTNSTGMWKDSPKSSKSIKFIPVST
OX1R antag-1 = antagonists of human orexin 1 receptor (OX1R) | OX1R-expressing cells, FRET antagonist read-out | inhibition, % at 6.6 µM | 1.8% of 330,000 active; in the data active = inhibition mostly above about 38%, no sharp cut-off; inactive = mostly below about 40%;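 also: 0% = agonist challenge alone and 100% = reference antagonist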
OXTR potentiator = human OXTR potentiators, primary screen, fluorescence, CHO-OTR cells, Fluo-8 calcium | AID 2445, 2010 | activation, % at 3 µM | 0.061% of 320,000 active | Fluo-8 calcium fluorescence, potentiator mode; 0% = oxytocin EC15, 100% = EC100;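 active = activation above that plate's cutoff, the mean activation of tested compounds plus 3 SD, cut at about 6.6% in these data, passing the limit was not always enough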;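 also: 100% uses oxytocin at 75 nM as the full agonist control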
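System: human OTR in CHO cells / Also added: sub-maximal oxytocin, roughly EC15 / Control set: EC15 oxytocin low, 75 nM oxytocin high / Schedule: 6 min compound pre-incubation at room temperature, 100 s kinetic read / Compound: single-point 3.0 µM / Replication: singlicate / Technique: Fluo-8 calcium dye fluorescence / Read-out basis: % activation of max/min ratio relative to oxytocin controls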
OXTR ag = human OXTR agonists, primary screen, fluorescence, CHO-OTR cells, Fluo-8 calcium | Oxytocin receptor (Homo sapiens), P30559 | Fluo-8 calcium fluorescence; normalized: DMSO 0%, oxytocin 100% | activation, % at 3 µM | 0.32% of 320,000 active;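 active = activation above the mean of all tested compounds plus 3 SD, cutoff set per screening run, cut at about 20% in these data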;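 also: peak over basal fluorescence ratio from a 100 s FLIPR kinetic read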
OX1R antag-2 = OX1R (HCRTR1) antagonists, primary screen, fluorescence, CHO/OX1R cells, Fluo-8 calcium, orexin A. Fluo-8 calcium fluorescence. inhibition, % at 5 µM. 0.43% of 330,000 active. AID 434989, 2010;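 active = inhibition above its plate's threshold, mean inhibition of all tested compounds on the plate plus 3 SD, cut at about 37% in these data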;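 also: 0% = orexin A challenge wells and 100% = SB-334867-A antagonist wells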
CHO parental Ca = ATP-evoked calcium signal inhibitors, parental CHO, primary screen, counter-screen for OX1R antagonist project, cell-based, fluorescence, Fluo-8 calcium dye | parental CHO-K1, ATP-induced calcium, Fluo-8 fluorescence | 0.63% of 330,000 active | inhibition, % at 5.6 µM | AID 463079, 2010;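 active = inhibition above that plate's mean sample inhibition plus 3 SD, cut at about 26% in these data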;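 also: 0% = ATP-challenged DMSO wells and 100% = DMSO wells without ATP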
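Test system: untransfected parental CHO cell line. Compound: one dose, 5.6 µM nominal. Detection: intracellular calcium via Fluo-8 no-wash fluorescent dye. Measure: % inhibition. Benchmarks: ATP-challenged DMSO wells low, unchallenged DMSO wells high.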
The depositor's hits bear a star. A selection: hits, their analogues and other compounds. The true share with any hit is near 2.6%.

SMILES | V1R ag counter | OX1R antag-1 | OXTR potentiator | OXTR ag | OX1R antag-2 | CHO parental Ca
Cc1ccc(Oc2cc(NN3CCCCC3)c([N+](=O)[O-])cc2[N+](=O)[O-])c([N+](=O)[O-])c1 | 0 | 13 | -1 | -1 | -24 | -3
CN(CC1COc2ccccc2O1)c1nc(-c2cccnc2)nc2ccccc12 (stereo not given) | 0 | 74* | -8 | -2 | -28 | -34
CC(C(=O)Nc1ccc(Br)cc1C(=O)c1ccccc1)N1CCCCC1 (stereo not given) | -1 | 11 | 12* | -2 | -40 | -19
CN1C(=O)C(=Cc2ccc(N3CCCCCC3)o2)C(=O)N(C)C1=S | 20 | 7 | -4 | 12 | 7 | 5
O=P1(NCCCl)OCCCN1CCCl (stereo not given) | 1 | 8 | 2 | 1 | -6 | -10
O=c1c2ccccc2[se]n1-c1ccccc1 | 6 | 9 | -8 | 8 | 23 | 47*
CCC(=NCCc1c[nH]c2ccccc12)c1c(O)n(-c2ccc(C)cc2)c(=O)[nH]c1=O | 3 | 7 | -5 | 7 | -22 | -9
CN1/C(=C\C=C\C2=[N+](C)c3ccc4ccccc4c3C2(C)C)C(C)(C)c2ccccc21 | 59* | -4 | -24 | 81* | 103* | 97*
O=C(O)CC1OCC=C2CN3CCC45C6=CC(=O)C(=O)C([N+](=O)[O-])=C6NC4C1C2CC35 (stereo not given) | 1 | 38* | -2 | 4 | -17 | 6
CN(C)C(=O)Oc1ccc(OC(=O)N(C)C)cc1 | 0 | 2 | -12 | -1 | -5 | 0
CC[n+]1c(/C=C/C=C/c2ccc(N(C)C)cc2)sc2ccccc21 | -1 | 75* | -7 | 0 | 42 | 33*
O=[N+]([O-])c1ccc(O)c([N+](=O)[O-])c1 | 6 | 69* | -13 | 2 | 3 | -2
Nc1c(Br)cc([N+](=O)[O-])cc1[N+](=O)[O-] | 0 | 36* | 4 | 0 | -19 | -7
CCN1C[C@]2(C)CC[C@H](OC)[C@]34C2[C@H](OC(C)=O)[C@@]2(OCO[C@@]25C[C@H](OC)[C@H]2C[C@]3(O)C5[C@H]2OC)[C@@H]14 | 0 | 11 | -11 | -1 | -6 | -3
Cc1c(N=Nc2c(O)n(-c3ccc(Br)cc3)c(=O)[nH]c2=O)c(=O)n(-c2ccccc2)n1C | -1 | 66* | 4 | 0 | -16 | -2
Cc1ccsc1C(=O)C1CCCN(Cc2cnc(N3CCCC3)s2)C1 (stereo not given) | 0 | 15 | -17 | 0 | -36 | -28
CC[C@@]1(O)C(=O)OCc2c1cc1n(c2=O)Cc2cc3c(NC(=O)CN)cccc3nc2-1 | -1 | 38* | -8 | 1 | 11 | -6
Oc1c(Br)c(Br)c(Br)c(Br)c1Br | 5 | 37* | -7 | 8 | 7 | -7
COC(=O)C1=C(c2ccc(-c3ccccc3)c(F)c2)C[C@@H]2CC[C@H]1N2C(=O)NCCOc1ccc(OC)cc1 | 2 | -2 | -10 | 1 | -5 | -3
CC(C)CCn1c(N)c(C(=O)OCC2CCCO2)c2nc3ccccc3nc21 (stereo not given) | 6 | 53 | -28 | -1 | 6 | 4
COc1ccc(-[n+]2c(-c3ccccc3)cc(-c3ccc(C)cc3)cc2-c2ccccc2)cc1 | 3 | 27 | -14 | 4 | 18 | 45*
CCC(=NCCc1c[nH]c2ccccc12)c1c(O)n(C)c(=O)n(C)c1=O | 10 | 27 | -6 | 19 | 20 | 44*
CCOc1cccc(CNCCc2c(C)[nH]c3ccc(OC(F)(F)F)cc23)c1O | 29* | 15 | -10 | 39* | 55* | 85*
C[n+]1c(-c2ccccc2)c2cc(N)ccc2c2ccc(N)cc21 | 2 | 51* | 1 | 2 | -1 | -2
O=[N+]([O-])c1ccccc1-c1cc(-c2ccccc2)cc(-c2ccccc2)[n+]1Cc1ccccc1Cl | -1 | 34 | -4 | -1 | 70* | 68*
SMILES | V1R ag counter | OX1R antag-1 | OXTR potentiator | OXTR ag | OX1R antag-2 | CHO parental Ca
O=C(C1CCCN(S(=O)(=O)c2cccc3nsnc23)C1)N1CCC2(CC1)OCCO2 (stereo not given) | 0 | 41* | 1 | 0 | -14 | -12
NC1CCc2cc(O)c(O)cc2C1 (stereo not given) | 0 | 23 | 5 | 1 | 3 | 0
Cn1ncnc2c(=O)n(C)c(=O)nc1-2 | 1 | 103* | -4 | 0 | 8 | -17
Cc1c(N=Nc2c(O)[nH]c(=S)[nH]c2=O)c(=O)n(-c2ccccc2)n1C | 1 | 77* | -7 | 0 | 2 | -9
O=C(CSC1c2ccccc2-c2ccccc21)N/N=C/c1ccccc1C(=O)O | 0 | 54* | -10 | 0 | -1 | 5
CC(=NCc1ccco1)c1c(O)n(-c2ccc(C)cc2)c(=O)[nH]c1=O | 0 | 12 | -7 | 0 | -9 | -31
CN(C(=O)COC(=O)c1cn(C)c2ccccc12)C1CCCCC1 | 1 | 38* | -8 | 0 | 22 | -12
CN1CCN(c2ccc([N+](=O)[O-])c(N)c2)CC1 | 2 | 42 | -5 | 0 | -10 | 2
Cc1ccccc1OCCCn1cc(C(=O)C(=O)N2CCOCC2)c2ccccc21 | 0 | 10 | -19 | 0 | -25 | -7
Cc1nc2cc([N+](=O)[O-])ccc2c(=O)n1-c1ccccc1[N+](=O)[O-] | 2 | 53* | -7 | 0 | -19 | -9
CCOc1ccc(-n2c(O)c(N=Nc3ccc([N+](=O)[O-])cc3)c(=O)[nH]c2=O)cc1 | -1 | 76* | -5 | -1 | -34 | -12
O=C1NC(=O)N(c2ccc3c(c2)OCO3)C(=O)/C1=C\c1ccc(-c2ccccc2C(=O)O)o1 | 1 | 32 | -9 | 0 | -14 | -4
CCC1(C(=O)c2ccccc2)C2c3ccccc3OC(=O)C21C(C)=O (stereo not given) | -1 | 0 | -9 | -2 | -41 | -20
Cc1cc(OCC(=O)NC(Cc2ccc(Cl)cc2)C(=O)O)c2c3c(c(=O)oc2c1)CCCC3 (stereo not given) | -1 | 15 | -2 | 0 | 2 | -10
